According to ChEMBL document CHEMBL1145787, “Synthesis and structure-activity relationship of N-substituted 4-arylsulfonylpiperidine-4-hydroxamic acids as novel, orally active matrix metalloproteinase inhibitors for the treatment of osteoarthritis” (J Med Chem, 2003):
Each block holds one molecule with its values, some of them ahead of it.

How the values were obtained:
[1] = In vivo inhibition of Matrix metalloprotease enzyme by Sponge-wrapped cartilage assay, value are relative to activity of CGS-27023 (33+/-2) at 25 mg/kg. po. bid; assay type: functional
[2] = In vivo inhibitory activity against Matrix metalloprotease enzyme by dialysis implant assay, value is relative to activity of CGS-27023 (51+/-3) at 25 mg/kg. po; assay type: functional
[3] = In vivo inhibition of Matrix metalloprotease enzyme by Sponge-wrapped cartilage assay, value is relative to activity of RS-130830 (27+/-3) at 10 mg/kg. po. bid; assay type: functional
[4] = molecular target: T1, Disintegrin and metalloproteinase domain-containing protein 17 (Homo sapiens, UniProt P78536); assay: Inhibition of Tumor necrosis factor alpha converting enzyme (TACE) at 10 uM
T1 sequence (P78536 whole entry, the tested form may be a part): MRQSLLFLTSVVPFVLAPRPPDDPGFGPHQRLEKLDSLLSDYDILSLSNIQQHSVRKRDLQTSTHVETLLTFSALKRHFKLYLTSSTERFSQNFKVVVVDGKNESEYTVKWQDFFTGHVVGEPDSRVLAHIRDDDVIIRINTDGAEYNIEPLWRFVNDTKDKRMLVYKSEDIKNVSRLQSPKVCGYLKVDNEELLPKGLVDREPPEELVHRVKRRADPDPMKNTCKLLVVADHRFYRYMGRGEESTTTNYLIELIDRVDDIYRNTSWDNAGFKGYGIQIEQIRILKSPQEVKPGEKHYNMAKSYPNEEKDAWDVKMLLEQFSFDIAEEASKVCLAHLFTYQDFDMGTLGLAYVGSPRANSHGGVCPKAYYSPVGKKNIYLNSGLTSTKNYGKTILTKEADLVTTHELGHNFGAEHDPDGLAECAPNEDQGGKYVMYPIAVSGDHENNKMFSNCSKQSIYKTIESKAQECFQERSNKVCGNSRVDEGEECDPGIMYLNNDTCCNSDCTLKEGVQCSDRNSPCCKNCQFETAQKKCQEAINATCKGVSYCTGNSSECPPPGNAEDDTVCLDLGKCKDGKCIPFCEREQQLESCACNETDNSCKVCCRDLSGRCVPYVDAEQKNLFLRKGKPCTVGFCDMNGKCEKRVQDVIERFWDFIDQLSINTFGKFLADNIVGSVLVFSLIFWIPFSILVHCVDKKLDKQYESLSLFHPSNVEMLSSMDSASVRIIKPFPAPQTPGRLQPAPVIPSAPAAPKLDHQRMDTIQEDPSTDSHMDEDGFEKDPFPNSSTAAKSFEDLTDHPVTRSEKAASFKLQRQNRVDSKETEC
Summary of the method: (§1)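 Dose–response curves were not generated when inhibition was below 60% at 10 μM.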

Collagenase 3 = Collagenase 3 (Homo sapiens, UniProt P45452)
[5] = In vivo inhibitory activity against Matrix metalloprotease enzyme by dialysis implant assay, value is relative to activity of CGS-27023 (64+/-2) at 25 mg/kg. po; assay type: functional
[6] = In vivo inhibitory activity against Matrix metalloprotease enzyme by dialysis implant assay, value is relative to activity of CGS-27023 (75+/-2) at 25 mg/kg. po; assay type: functional
[7] = In vivo inhibition of Matrix metalloprotease enzyme by Sponge-wrapped cartilage assay, compared to activity of RS-130830 (inactive) at 5 mg/kg. po. qd; assay type: functional
[8] = In vivo inhibition of Matrix metalloprotease enzyme by Sponge-wrapped cartilage assay, value is relative to activity of RS-130830 (40+/-3) at 10 mg/kg. po. bid; assay type: functional
[9] = In vivo inhibition of Matrix metalloprotease enzyme by Sponge-wrapped cartilage assay, compared to activity of RS-130830 (20+/-2) at 5 mg/kg. po. bid; assay type: functional
[10] = molecular target: T1, Disintegrin and metalloproteinase domain-containing protein 17; assay: In vitro inhibitory activity against tumor necrosis factor alpha converting enzyme (TACE).
Rattus norvegicus = assay: In vivo inhibition of by Matrix metalloprotease enzyme Sponge-wrapped cartilage assay at 5 mg/kg. po. bid; assay type: functional
Oryctolagus cuniculus = assay: Effect of compound on cartilage in surgically induced osteoarthritis (OA) model in rabbit at 25 mg/kg; assay type: functional
Summary of the method: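 Rabbits had anterior cruciate ligament transection plus meniscectomy in one knee, with sham surgery on the contralateral knee. From day 10 after surgery, groups of 12 were dosed once daily by oral gavage with vehicle, test compound or the RS-130830 reference for 4 weeks. Knee joints were then collected and scored for gross pathological changes by blinded investigators.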

Interstitial collagenase = molecular target: T2, Interstitial collagenase (Homo sapiens, UniProt P03956); assay: In vitro inhibitory activity against matrix metalloprotease-1
T2 sequence (P03956 whole entry): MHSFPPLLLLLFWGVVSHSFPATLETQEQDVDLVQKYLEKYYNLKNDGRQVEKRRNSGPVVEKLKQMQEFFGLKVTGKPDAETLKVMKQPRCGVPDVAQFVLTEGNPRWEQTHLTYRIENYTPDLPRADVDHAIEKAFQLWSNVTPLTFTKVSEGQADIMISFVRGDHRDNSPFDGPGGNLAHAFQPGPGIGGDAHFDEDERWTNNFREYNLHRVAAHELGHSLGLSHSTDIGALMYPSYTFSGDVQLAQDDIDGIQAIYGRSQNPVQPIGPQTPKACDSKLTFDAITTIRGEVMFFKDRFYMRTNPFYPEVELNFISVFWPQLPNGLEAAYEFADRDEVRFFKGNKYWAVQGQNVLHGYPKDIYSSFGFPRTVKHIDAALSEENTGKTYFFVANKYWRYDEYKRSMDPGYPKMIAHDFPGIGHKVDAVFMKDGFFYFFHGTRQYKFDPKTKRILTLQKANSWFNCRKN

[11] = In vivo inhibitory activity against Matrix metalloprotease enzyme by dialysis implant assay, value is relative to activity of CGS-27023 (74+/-2) at 25 mg/kg. po; assay type: functional
[12] = molecular target: Matrix metalloproteinase-9 (Homo sapiens, UniProt P14780); assay: In vitro inhibitory activity against matrix metalloprotease-9.
Chain of Matrix metalloproteinase-9 (P14780 whole entry): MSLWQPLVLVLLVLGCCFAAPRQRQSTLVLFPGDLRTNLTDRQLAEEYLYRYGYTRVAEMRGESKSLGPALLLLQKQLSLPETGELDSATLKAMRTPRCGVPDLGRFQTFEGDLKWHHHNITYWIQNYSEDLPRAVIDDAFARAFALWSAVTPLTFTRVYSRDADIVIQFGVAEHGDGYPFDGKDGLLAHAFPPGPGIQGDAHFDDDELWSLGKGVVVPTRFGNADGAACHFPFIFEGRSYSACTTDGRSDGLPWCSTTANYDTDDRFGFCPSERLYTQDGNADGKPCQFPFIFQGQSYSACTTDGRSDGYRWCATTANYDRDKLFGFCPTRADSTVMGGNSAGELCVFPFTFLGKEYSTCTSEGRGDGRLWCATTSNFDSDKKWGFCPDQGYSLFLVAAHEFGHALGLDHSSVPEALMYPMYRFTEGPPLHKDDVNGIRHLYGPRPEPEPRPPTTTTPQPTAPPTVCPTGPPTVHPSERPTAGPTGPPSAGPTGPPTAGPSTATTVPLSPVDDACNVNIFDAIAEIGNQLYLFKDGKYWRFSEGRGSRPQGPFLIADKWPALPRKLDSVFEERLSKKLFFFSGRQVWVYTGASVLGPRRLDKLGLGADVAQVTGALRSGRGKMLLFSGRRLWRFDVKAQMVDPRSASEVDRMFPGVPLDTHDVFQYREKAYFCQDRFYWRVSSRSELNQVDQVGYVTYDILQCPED

[13] = In vivo inhibitory activity against Matrix metalloprotease enzyme by dialysis implant assay, value are relative to activity of CGS-27023 (64+/-3) at 25 mg/kg. po; assay type: functional
[14] = In vivo inhibitory activity against Matrix metalloprotease enzyme by dialysis implant assay, value is relative to activity of CGS-27023 (76+/-3) at 25 mg/kg. po; assay type: functional
[15] = In vivo inhibitory activity against Matrix metalloprotease enzyme by dialysis implant assay, value is relative to activity of CGS-27023 (68+/5-) at 25 mg/kg. po; assay type: functional
[16] = In vivo inhibitory activity against Matrix metalloprotease enzyme by dialysis implant assay, value is relative to activity of CGS-27023 (54+/-2) at 25 mg/kg. po; assay type: functional
[17] = In vivo inhibitory activity against Matrix metalloprotease enzyme by dialysis implant assay, value are relative to activity of CGS-27023 (73+/-4) at 25 mg/kg. po; assay type: functional
[18] = In vivo inhibitory activity against Matrix metalloprotease enzyme by dialysis implant assay, value is relative to activity of CGS-27023 (42+/-2) at 25 mg/kg. po; assay type: functional
[19] = In vivo inhibition of Matrix metalloprotease enzyme by Sponge-wrapped cartilage assay, value is relative to activity of CGS-27023 (39+/-3) at 25 mg/kg. po. bid; assay type: functional
[20] = In vivo inhibitory activity against Matrix metalloprotease enzyme by dialysis implant assay, value is relative to activity of CGS-27023 (62+/-5) at 25 mg/kg. po; assay type: functional
[21] = In vivo inhibitory activity against Matrix metalloprotease enzyme by dialysis implant assay, value are relative to activity of CGS-27023 (67+/-3) at 25 mg/kg. po; assay type: functional
[22] = In vivo inhibitory activity against Matrix metalloprotease enzyme by dialysis implant assay, value is relative to activity of CGS-27023 (60+/-2) at 25 mg/kg. po; assay type: functional
[23] = In vivo inhibition of Matrix metalloprotease enzyme by Sponge-wrapped cartilage assay, value is relative to activity of RS-130830 (23+/-3) at 10 mg/kg. po. bid; assay type: functional
[24] = In vivo inhibitory activity against Matrix metalloprotease enzyme by dialysis implant assay, value is relative to activity of CGS-27023 (61+/-3) at 25 mg/kg. po; assay type: functional
[25] = molecular target: T3, Interstitial collagenase (Homo sapiens) (UniProt P03956); assay: Inhibition of Matrix metalloprotease-1 at 10 uM; summary of the method: as §1
T3 sequence (whole entry): T2 sequence (P03956 whole entry)

[26] = In vivo inhibition of Matrix metalloprotease enzyme by Sponge-wrapped cartilage assay, value are relative to activity of RS-130830 (27+/-3) at 10 mg/kg. po. bid; assay type: functional
[27] = In vivo inhibitory activity against Matrix metalloprotease enzyme by dialysis implant assay, value is relative to activity of CGS-27023 (60+/-3) at 25 mg/kg. po; assay type: functional

SMILES: COc1ccc(S(=O)(=O)C2(C(=O)NO)CCN(Cc3ccc4ccccc4c3)CC2)cc1
inhibition in vivo at 25 mg/kg [1]: 14% | inhibition in vivo at 25 mg/kg [2]: 62%

IC50 (Collagenase 3): 2 nM
SMILES: CCCCOc1ccc(S(=O)(=O)C2(C(=O)NO)CCN(CC)CC2)cc1
inhibition in vivo at 10 mg/kg [3]: 34% | inhibition [4]: 51% | inhibition in vivo at 25 mg/kg [5]: 64%

SMILES: CCCCOc1ccc(S(=O)(=O)C2(C(=O)NO)CCN(Cc3ccc(OCCN4CCCCC4)cc3)CC2)cc1
inhibition in vivo at 25 mg/kg [6]: 98% | inhibition in vivo at 5 mg/kg [7]: 33% | inhibition in vivo at 10 mg/kg [8]: 67% | inhibition in vivo at 5 mg/kg [9]: 56%

SMILES: O=C(NO)C1(CS(=O)(=O)c2ccc(Oc3ccc(Cl)cc3)cc2)CCOCC1 [CTS-1027]
IC50 [10]: 176 nM | inhibition in vivo at 5 mg/kg (Rattus norvegicus): 20% | gross pathology score at 25 mg/kg (Oryctolagus cuniculus): 7.9 score | IC50 (Interstitial collagenase): 233 nM

SMILES: COc1ccc(S(=O)(=O)C2(C(=O)NO)CCN(C3CCCCCCC3)CC2)cc1
inhibition in vivo at 25 mg/kg [11]: 71% | inhibition [4]: 22%

IC50 [12]: 6 nM
SMILES: COc1ccc(S(=O)(=O)C2(C(=O)NO)CCN(Cc3ccc(-c4ccccn4)cc3)CC2)cc1
inhibition in vivo at 25 mg/kg [13]: 78%

IC50 (Collagenase 3): 6 nM
SMILES: Cc1ccc(CN2CCC(C(=O)NO)(S(=O)(=O)c3ccc(OCc4ccc(Cl)cc4)cc3)CC2)cc1

IC50 [12]: 16 nM | IC50 (Collagenase 3): 2 nM
SMILES: COc1ccc(S(=O)(=O)C2(C(=O)NO)CCN(Cc3ccc(F)cc3)CC2)cc1
inhibition in vivo at 25 mg/kg [14]: 83%

IC50 [12]: 20 nM | IC50 (Collagenase 3): 5 nM
SMILES: CCCCOc1ccc(S(=O)(=O)C2(C(=O)NO)CCN(Cc3ccc(Cl)c(Cl)c3)CC2)cc1
inhibition [4]: 57% | inhibition in vivo at 25 mg/kg [13]: 14%

IC50 [12]: 2 nM | IC50 (Interstitial collagenase): 1260 nM | IC50 (Collagenase 3): 2 nM
SMILES: O=C(NO)C1(S(=O)(=O)c2ccc(Oc3ccc(Cl)cc3)cc2)CCNCC1
IC50 [10]: 848 nM

SMILES: COc1ccc(S(=O)(=O)C2(C(=O)NO)CCN(CC=C(C)C)CC2)cc1
inhibition [4]: 49% | inhibition in vivo at 25 mg/kg [15]: 57%

IC50 [12]: 5 nM
SMILES: CCCCOc1ccc(S(=O)(=O)C2(C(=O)NO)CCN(CCOc3ccccc3)CC2)cc1
inhibition in vivo at 25 mg/kg [16]: 29%

IC50 [12]: 10 nM
SMILES: COc1ccc(S(=O)(=O)C2(C(=O)NO)CCN(Cc3ccccc3)CC2)cc1

IC50 (Interstitial collagenase): 490 nM
SMILES: COc1ccc(CN2CCC(C(=O)NO)(S(=O)(=O)c3ccc(Oc4ccc(Cl)cc4)cc3)CC2)cc1
IC50 [10]: 492 nM | inhibition in vivo at 25 mg/kg [17]: 93%

IC50 [12]: 3 nM | IC50 (Collagenase 3): 3 nM
SMILES: COc1ccc(S(=O)(=O)C2(C(=O)NO)CCN(Cc3ccc(OCCN4CCCCC4)cc3)CC2)cc1
inhibition in vivo at 25 mg/kg [18]: 53% | inhibition in vivo at 25 mg/kg [19]: 56%

IC50 (Collagenase 3): 9 nM
SMILES: COc1ccc(S(=O)(=O)C2(C(=O)NO)CCN(CCc3ccccc3)CC2)cc1
inhibition in vivo at 25 mg/kg [20]: 68%

SMILES: COc1ccc(S(=O)(=O)C2(C(=O)NO)CCN(Cc3ccc(-c4ccccc4)cc3)CC2)cc1
IC50 [10]: 610 nM | IC50 [12]: 13 nM | inhibition in vivo at 25 mg/kg [15]: 29% | IC50 (Interstitial collagenase): 1330 nM | IC50 (Collagenase 3): 3 nM

IC50 [12]: 26 nM | IC50 (Collagenase 3): 3 nM
SMILES: COc1ccc(S(=O)(=O)C2(C(=O)NO)CCN(CCOc3ccccc3)CC2)cc1
inhibition in vivo at 25 mg/kg [16]: 6%

IC50 (Collagenase 3): 2 nM
SMILES: COc1ccc(CCN2CCC(C(=O)NO)(S(=O)(=O)c3ccc(OC)cc3)CC2)cc1
inhibition [4]: 53% | inhibition in vivo at 25 mg/kg [20]: 48%

IC50 [12]: 3 nM
SMILES: CCCCOc1ccc(S(=O)(=O)C2(C(=O)NO)CCN(Cc3cccc(OC)c3)CC2)cc1
inhibition in vivo at 25 mg/kg [21]: 82%

IC50 [12]: 9 nM
SMILES: COc1ccc(S(=O)(=O)C2(C(=O)NO)CCN(Cc3cccc(OC)c3)CC2)cc1
inhibition in vivo at 25 mg/kg [22]: 70%

IC50 [12]: 1 nM | IC50 (Collagenase 3): 1 nM
SMILES: CCN1CCC(C(=O)NO)(S(=O)(=O)c2ccc(Oc3ccc(Cl)cc3)cc2)CC1
inhibition in vivo at 10 mg/kg [23]: 75% | inhibition in vivo at 25 mg/kg [24]: 90%

inhibition [25]: 56%
SMILES: CCCCN1CCC(C(=O)NO)(S(=O)(=O)c2ccc(OC)cc2)CC1
inhibition [4]: 15% | inhibition in vivo at 25 mg/kg [14]: 56%

IC50 [12]: 4 nM | IC50 (Collagenase 3): 2 nM
SMILES: CC(C)CCOc1ccc(S(=O)(=O)C2(C(=O)NO)CCN(Cc3ccccc3)CC2)cc1
inhibition in vivo at 25 mg/kg [13]: 80% | inhibition in vivo at 10 mg/kg [26]: 34%

SMILES: CCCCOc1ccc(S(=O)(=O)C2(C(=O)NO)CCOCC2)cc1
IC50 [10]: 177 nM | IC50 [12]: 9.2 nM | IC50 (Interstitial collagenase): 1380 nM | IC50 (Collagenase 3): 1.4 nM

IC50 (Collagenase 3): 4 nM
SMILES: COc1ccc(S(=O)(=O)C2(C(=O)NO)CCN(CCCOc3ccccc3)CC2)cc1
inhibition in vivo at 25 mg/kg [27]: 28% | inhibition [4]: 50%

IC50 [12]: 10 nM | IC50 (Collagenase 3): 2 nM
SMILES: COc1ccc(S(=O)(=O)C2(C(=O)NO)CCN(Cc3ccc(Br)cc3)CC2)cc1
inhibition [4]: 71% | inhibition in vivo at 25 mg/kg [2]: 51%

inhibition [25]: 59%
SMILES: COc1ccc(S(=O)(=O)C2(C(=O)NO)CCN(C(C)(C)C)CC2)cc1
inhibition [4]: 9%

IC50 [12]: 6 nM | IC50 (Collagenase 3): 2 nM
SMILES: COc1ccc(S(=O)(=O)C2(C(=O)NO)CCN(Cc3ccc(Cl)c(Cl)c3)CC2)cc1
inhibition in vivo at 25 mg/kg [2]: 47%
